Data published in ChEMBL document CHEMBL5247621, “From dopamine 4 to sigma 1: Synthesis, SAR and biological characterization of a piperidine scaffold of σ1 modulators” (Eur J Med Chem, 2022).

Key:
[1] = target: T1, Sigma non-opioid intracellular receptor 1 (Homo sapiens, UniProt Q99720); experiment: Displacement of [3H] Pentazocine from sigma 1 receptor in HEK293 cell membrane; assay type: cell membranes
[2] = target: T2, D(4) dopamine receptor (Homo sapiens) (UniProt P21917); experiment: Displacement of [3H]N-methylspiperone from D4 receptor in HEK293 cell membrane assessed as inhibition constant at 10 uM relative to control; assay type: cell membranes; parameters: scale not given: the % may be the effect or the level left
T2 sequence (whole entry): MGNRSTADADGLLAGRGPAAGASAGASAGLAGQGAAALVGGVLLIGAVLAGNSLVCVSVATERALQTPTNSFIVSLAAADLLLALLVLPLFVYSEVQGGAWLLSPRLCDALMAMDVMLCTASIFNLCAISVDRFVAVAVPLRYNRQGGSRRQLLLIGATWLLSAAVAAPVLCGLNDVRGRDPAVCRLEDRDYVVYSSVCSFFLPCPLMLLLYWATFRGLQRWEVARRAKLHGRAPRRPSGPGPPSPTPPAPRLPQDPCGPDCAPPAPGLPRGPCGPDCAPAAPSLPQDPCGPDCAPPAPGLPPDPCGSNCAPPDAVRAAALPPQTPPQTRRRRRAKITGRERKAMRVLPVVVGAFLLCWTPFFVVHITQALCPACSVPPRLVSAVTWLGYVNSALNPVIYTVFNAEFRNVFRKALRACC

D(4) dopamine receptor = target: T3, D(4) dopamine receptor (Homo sapiens, UniProt P21917); experiment: Displacement of [3H]N-methylspiperone from D4 receptor in HEK293 cell membrane; assay type: cell membranes
T3 sequence (P21917 whole entry): T2 sequence (whole entry)

[3] = target: Sigma intracellular receptor 2 (Homo sapiens, UniProt Q5BJF2); experiment: Displacement of [3H]DTG from sigma-2 receptor in HEK293 cell membrane assessed as inhibition constant; assay type: cell membranes
Sigma intracellular receptor 2, sequence (Q5BJF2 whole entry): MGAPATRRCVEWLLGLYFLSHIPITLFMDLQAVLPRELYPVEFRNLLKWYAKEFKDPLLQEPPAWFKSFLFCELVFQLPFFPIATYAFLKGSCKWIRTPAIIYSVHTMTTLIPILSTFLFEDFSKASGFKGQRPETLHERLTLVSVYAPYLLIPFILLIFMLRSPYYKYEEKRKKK
How it was run: (§1)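 Competitive radioligand binding in membranes harvested from HEK293 cells, with one radioligand per target: [3H]N-methylspiperone for D2, D3 and D4; [3H]SCH23390 for D1 and D5; [3H]pentazocine for σ1; [3H]DTG for σ2. Ki derived from inhibition of binding, each run in triplicate.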

D(2) dopamine receptor = D(2) dopamine receptor (Homo sapiens, UniProt P14416); experiment: Displacement of [3H]N-methylspiperone from D2 receptor in HEK293 cell membrane assessed as inhibition constant; assay type: cell membranes; how it was run: as §1
D(2) dopamine receptor, sequence (P14416 whole entry): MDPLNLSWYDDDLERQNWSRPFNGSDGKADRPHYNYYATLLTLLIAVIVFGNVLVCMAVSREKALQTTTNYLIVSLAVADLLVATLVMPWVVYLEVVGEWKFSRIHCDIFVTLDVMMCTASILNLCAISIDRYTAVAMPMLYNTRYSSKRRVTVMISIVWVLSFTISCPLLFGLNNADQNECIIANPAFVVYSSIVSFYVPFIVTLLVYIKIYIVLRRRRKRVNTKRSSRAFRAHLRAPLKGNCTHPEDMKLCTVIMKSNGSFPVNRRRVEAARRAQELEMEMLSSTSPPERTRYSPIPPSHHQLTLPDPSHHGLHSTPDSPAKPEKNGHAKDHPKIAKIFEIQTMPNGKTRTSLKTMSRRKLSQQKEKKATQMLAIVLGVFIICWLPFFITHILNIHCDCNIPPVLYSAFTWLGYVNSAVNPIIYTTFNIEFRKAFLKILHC

D(3) dopamine receptor = D(3) dopamine receptor (Homo sapiens, UniProt P35462); experiment: Displacement of [3H]N-methylspiperone from D3 receptor in HEK293 cell membrane assessed as inhibition constant; assay type: cell membranes; how it was run: as §1
D(3) dopamine receptor, sequence (P35462 whole entry): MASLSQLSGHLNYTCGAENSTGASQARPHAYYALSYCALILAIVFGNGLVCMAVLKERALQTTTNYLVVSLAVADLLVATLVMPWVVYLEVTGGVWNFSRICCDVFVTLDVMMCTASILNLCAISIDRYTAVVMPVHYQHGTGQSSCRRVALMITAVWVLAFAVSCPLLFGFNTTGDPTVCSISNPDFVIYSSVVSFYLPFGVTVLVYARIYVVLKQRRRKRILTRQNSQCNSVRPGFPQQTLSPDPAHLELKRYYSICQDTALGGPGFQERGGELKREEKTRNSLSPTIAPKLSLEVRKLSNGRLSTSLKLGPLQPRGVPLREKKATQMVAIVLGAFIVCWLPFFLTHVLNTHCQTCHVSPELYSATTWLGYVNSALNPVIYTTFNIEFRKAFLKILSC

D(1B) dopamine receptor = D(1B) dopamine receptor (Homo sapiens, UniProt P21918); experiment: Displacement of [3H]SCH23390 from D5 receptor in HEK293 cell membrane assessed as inhibition constant; assay type: cell membranes; how it was run: as §1
D(1B) dopamine receptor, sequence (P21918 whole entry): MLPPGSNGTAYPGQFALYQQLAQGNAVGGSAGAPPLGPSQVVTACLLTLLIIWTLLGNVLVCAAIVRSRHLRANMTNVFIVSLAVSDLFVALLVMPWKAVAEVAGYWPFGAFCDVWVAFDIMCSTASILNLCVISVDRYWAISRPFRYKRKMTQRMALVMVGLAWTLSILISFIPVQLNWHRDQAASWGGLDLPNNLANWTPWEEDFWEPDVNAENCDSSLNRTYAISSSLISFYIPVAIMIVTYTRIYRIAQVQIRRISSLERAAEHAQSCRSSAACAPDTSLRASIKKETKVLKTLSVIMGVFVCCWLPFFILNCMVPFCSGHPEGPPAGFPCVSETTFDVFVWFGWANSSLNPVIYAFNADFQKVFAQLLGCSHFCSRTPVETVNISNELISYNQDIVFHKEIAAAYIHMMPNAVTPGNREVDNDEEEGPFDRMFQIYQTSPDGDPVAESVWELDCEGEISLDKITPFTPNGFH

D(1A) dopamine receptor = D(1A) dopamine receptor (Homo sapiens, UniProt P21728); experiment: Displacement of [3H]SCH23390 from D1 receptor in HEK293 cell membrane assessed as inhibition constant; assay type: cell membranes; how it was run: as §1
D(1A) dopamine receptor, sequence (P21728 whole entry): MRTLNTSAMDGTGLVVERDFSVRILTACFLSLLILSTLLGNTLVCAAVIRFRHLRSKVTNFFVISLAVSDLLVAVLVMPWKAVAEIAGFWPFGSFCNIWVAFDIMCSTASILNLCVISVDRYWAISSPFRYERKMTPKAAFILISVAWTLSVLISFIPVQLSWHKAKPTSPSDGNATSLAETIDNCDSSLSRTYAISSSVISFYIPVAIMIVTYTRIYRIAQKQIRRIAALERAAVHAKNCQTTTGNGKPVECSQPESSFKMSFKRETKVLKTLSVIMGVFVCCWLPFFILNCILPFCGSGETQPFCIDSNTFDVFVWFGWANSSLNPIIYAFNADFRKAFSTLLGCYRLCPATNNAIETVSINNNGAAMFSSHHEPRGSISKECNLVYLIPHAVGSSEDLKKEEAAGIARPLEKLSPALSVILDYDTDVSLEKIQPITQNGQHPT

[4] = target: T1, Sigma non-opioid intracellular receptor 1; experiment: Displacement of [3H] Pentazocine from sigma 1 receptor in HEK293 cell membrane assessed as inhibition constant relative to control; assay type: cell membranes; parameters: scale not given: the % may be the effect or the level left; how it was run: as §1
[5] = Plasma protein binding in human assessed as unbound fraction; assay type: ADME, cell-free
How it was run: (§2)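 Plasma protein binding by equilibrium dialysis in human or mouse plasma, reported as fraction unbound (fu).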

[6] = Plasma protein binding in mouse assessed as unbound fraction; assay type: ADME; how it was run: as §2

T1 sequence (Q99720 whole entry): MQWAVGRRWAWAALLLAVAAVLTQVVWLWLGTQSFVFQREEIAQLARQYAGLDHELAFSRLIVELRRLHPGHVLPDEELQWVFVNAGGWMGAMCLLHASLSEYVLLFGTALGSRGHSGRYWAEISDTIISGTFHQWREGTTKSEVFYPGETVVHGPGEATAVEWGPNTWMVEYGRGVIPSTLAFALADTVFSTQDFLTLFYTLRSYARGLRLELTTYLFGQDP

Ki ([1]; read-out: Ki) [nM]	Activity [2] [%]	Ki (D(4) dopamine receptor; read-out: Ki) [nM]	SMILES	other results
35			FC(F)(F)Oc1cccc(CO[C@H]2CCCN(Cc3cn4ccccc4n3)C2)c1	
97			Cc1c(Cl)cccc1NC(=O)CN1CCC(OCc2ccc(Cl)c(F)c2)CC1	
19	23		Cc1c(Cl)cccc1NC(=O)CN1CCC2(CCCN(Cc3ccc(F)c(F)c3)C2)C1 (stereo not given)	
23		28	Cn1ncc2cc(CN3CCO[C@H](COc4ccc(F)c(F)c4)C3)ccc21	
5.5		268	Fc1ccc(CN2CCCC23CCN(Cc2cc4ccc(Cl)cc4[nH]2)C3)cc1F (stereo not given)	Ki ([1]; read-out: pKi (converted)): 5.37 nM; Ki [3]: 23 nM; Ki (D(2) dopamine receptor): > 10 µM; Ki (D(3) dopamine receptor): 118 nM; Ki (D(1B) dopamine receptor): > 10 µM; Ki (D(1A) dopamine receptor): 2.37 µM
		1560	Cc1csc(OC[C@@H]2CN(Cc3cn4ccccc4n3)CCO2)n1	Activity [4]: 6%
5.5			COc1ccc(CN2CCC[C@H](OCc3ccc(C)cc3)C2)cc1F	Fu [5]: 1.3%; Fu [6]: 2.5%
3.5		175	FC(F)(F)c1cccc(COC2CCN(Cc3cn4ccccc4n3)CC2)c1	Fu [5]: 2.2%; Fu [6]: 8.8%
	23		Cc1cccc(CO[C@H]2CCCN(Cc3cn4ccccc4n3)C2)n1	Activity [4]: 39%
31	48		Cn1cnc2cc(CN3CCC(OCc4ccc(Cl)c(F)c4)CC3)ccc21	Fu [5]: 13%; Fu [6]: 75%
4.3			COc1ccc(CN2CCC[C@H](OCc3cccc(F)c3)C2)cc1F	
14		1700	Cc1c(Cl)cccc1NC(=O)CN1CCC2(CCCN2Cc2ccc(F)c(F)c2)C1 (stereo not given)	Ki [3]: 43 nM; Ki (D(1A) dopamine receptor): > 10 µM
14			FC(F)(F)c1cccc(COC2CCN(Cc3cc4ccc(Cl)cc4[nH]3)CC2)c1	Ki (D(4) dopamine receptor; read-out: pKi (converted)): 209 nM
52		3.5	Fc1ccc2c(CN3CCC(F)(F)[C@H](CCc4ccccc4)C3)c[nH]c2c1	
16	14		Cc1cc(NC(=O)CN2CCC3(CCCN3Cc3ccc(F)c(F)c3)C2)ccc1F (stereo not given)	Ki [3]: 47 nM; Ki (D(3) dopamine receptor): 512 nM; Ki (D(1B) dopamine receptor): > 10 µM; Ki (D(1A) dopamine receptor): > 10 µM
3.6	-0.7		Fc1ccc(CN2CCCC23CCN(Cc2cn4ccccc4n2)C3)cc1F (stereo not given)	Ki [3]: 23 nM; Fu [5]: 2.7%; Ki (D(1A) dopamine receptor): > 10 µM; Fu [6]: 30.2%
